How the values were obtained:
Aeromonas sobria [1] = assay: Antimicrobial activity against Aeromonas sobria assessed as susceptibility level by disk diffusion method; assay type: functional
How it was run: (§1)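 Cefotaxime and ciprofloxacin susceptibility taken from routine clinical laboratory reports; disk diffusion per CLSI guidelines.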

Aeromonas hydrophila [2] = assay: Antimicrobial activity against Aeromonas hydrophila assessed as susceptibility level by disk diffusion method; assay type: functional; how it was run: as §1
Salmonella enterica = assay: Antimicrobial activity against Salmonella serotype Choleraesuis assessed as susceptibility level by disk diffusion method; assay type: functional
How it was run: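 Cefotaxime and ciprofloxacin susceptibility was taken from routine laboratory reports. These were generated by disk diffusion according to CLSI guidelines.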

Salmonella [3] = assay: Antimicrobial activity against Salmonella serogroup O9 assessed as susceptibility level by disk diffusion method; assay type: functional; how it was run: as §1
Salmonella [4] = assay: Antimicrobial activity against Salmonella serogroup O8 assessed as susceptibility level by disk diffusion method; assay type: functional; how it was run: as §1
Salmonella [5] = assay: Antimicrobial activity against Salmonella serogroup O7 assessed as susceptibility level by disk diffusion method; assay type: functional; how it was run: as §1
Aeromonas caviae [6] = assay: Antimicrobial activity against Aeromonas caviae assessed as susceptibility level by disk diffusion method; assay type: functional; how it was run: as §1
Aeromonas sobria [7] = assay: Antimicrobial activity against Aeromonas sobria assessed as susceptible isolate by EUCAST method; assay type: functional
How it was run: (§2)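 Susceptibility categories assigned from tigecycline broth microdilution MICs (CLSI method, 0.03–128 μg/ml) using US FDA or EUCAST breakpoints, as named in each line.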

[8] = Antimicrobial activity against Salmonella serotype Choleraesuis assessed as resistant isolate by EUCAST method; assay type: functional, Salmonella enterica subsp. enterica serovar Choleraesuis
How it was run: (§3)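 Tigecycline MICs for clinical isolates (Taiwan) were determined by broth microdilution over 0.03 to 128 μg/ml. A control strain was included, and its MICs had to fall within the recommended range. Susceptible, intermediate and resistant categories were assigned from the MICs using US FDA and EUCAST breakpoints.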

Vibrio parahaemolyticus [9] = assay: Antimicrobial activity against Vibrio parahaemolyticus assessed as susceptible isolate by FDA method; assay type: functional; how it was run: as §2
Vibrio cholerae [10] = assay: Antimicrobial activity against Vibrio cholerae non-O1 assessed as resistant isolate by FDA method; assay type: functional; how it was run: as §3
Vibrio cholerae [11] = assay: Antimicrobial activity against Vibrio cholerae non-O1 assessed as intermediate isolate by EUCAST method; assay type: functional; how it was run: as §3
Vibrio vulnificus [12] = assay: Antimicrobial activity against Vibrio vulnificus assessed as intermediate isolate by EUCAST method; assay type: functional; how it was run: as §3
Salmonella [13] = assay: Antimicrobial activity against Salmonella serogroup O8 assessed as susceptible isolate by FDA method; assay type: functional; how it was run: as §2
Aeromonas caviae [14] = assay: Antimicrobial activity against Aeromonas caviae assessed as resistant isolate by FDA method; assay type: functional; how it was run: as §3
Vibrio parahaemolyticus [15] = assay: Antimicrobial activity against Vibrio parahaemolyticus assessed as intermediate isolate by EUCAST method; assay type: functional; how it was run: as §2
Aeromonas hydrophila [16] = assay: Antimicrobial activity against Aeromonas hydrophila assessed as intermediate isolate by EUCAST method; assay type: functional; how it was run: as §2
Vibrio parahaemolyticus [17] = assay: Antimicrobial activity against Vibrio parahaemolyticus assessed as susceptible isolate by EUCAST method; assay type: functional; how it was run: as §2
Aeromonas caviae [18] = assay: Antimicrobial activity against Aeromonas caviae assessed as intermediate isolate by EUCAST method; assay type: functional; how it was run: as §3
Salmonella [19] = assay: Antimicrobial activity against Salmonella serogroup O9 assessed as intermediate isolate by EUCAST method; assay type: functional; how it was run: as §3
Salmonella [20] = assay: Antimicrobial activity against Salmonella serogroup O7 assessed as intermediate isolate by EUCAST method; assay type: functional; how it was run: as §2
[21] = Antimicrobial activity against Salmonella serotype Choleraesuis assessed as susceptible isolate by FDA method; assay type: functional, Salmonella enterica subsp. enterica serovar Choleraesuis; how it was run: as §3
[22] = Antimicrobial activity against Salmonella serotype Choleraesuis assessed as intermediate isolate by EUCAST method; assay type: functional, Salmonella enterica subsp. enterica serovar Choleraesuis; how it was run: as §3
Vibrio parahaemolyticus [23] = assay: Antimicrobial activity against Vibrio parahaemolyticus assessed as intermediate isolate by FDA method; assay type: functional; how it was run: as §3
Salmonella [24] = assay: Antimicrobial activity against Salmonella serogroup O8 assessed as intermediate isolate by FDA method; assay type: functional; how it was run: as §2
Aeromonas caviae [25] = assay: Antimicrobial activity against Aeromonas caviae assessed as intermediate isolate by FDA method; assay type: functional; how it was run: as §2
Vibrio cholerae [26] = assay: Antimicrobial activity against Vibrio cholerae non-O1 assessed as resistant isolate by EUCAST method; assay type: functional; how it was run: as §3
Salmonella [27] = assay: Antimicrobial activity against Salmonella serogroup O7 assessed as intermediate isolate by FDA method; assay type: functional; how it was run: as §2
Salmonella [28] = assay: Antimicrobial activity against Salmonella serogroup O8 assessed as intermediate isolate by EUCAST method; assay type: functional; how it was run: as §2
Salmonella [29] = assay: Antimicrobial activity against Salmonella serogroup O8 assessed as susceptible isolate by EUCAST method; assay type: functional; how it was run: as §2
Aeromonas sobria [30] = assay: Antimicrobial activity against Aeromonas sobria assessed as intermediate isolate by EUCAST method; assay type: functional; how it was run: as §2
Salmonella [31] = assay: Antimicrobial activity against Salmonella serogroup O9 assessed as susceptible isolate by FDA method; assay type: functional; how it was run: as §2
Salmonella [32] = assay: Antimicrobial activity against Salmonella serogroup O9 assessed as susceptible isolate by EUCAST method; assay type: functional; how it was run: as §2
Vibrio cholerae [33] = assay: Antimicrobial activity against Vibrio cholerae non-O1 assessed as intermediate isolate by FDA method; assay type: functional; how it was run: as §3
[34] = Antimicrobial activity against Salmonella serotype Choleraesuis assessed as resistant isolate by FDA method; assay type: functional, Salmonella enterica subsp. enterica serovar Choleraesuis; how it was run: as §3
Aeromonas caviae [35] = assay: Antimicrobial activity against Aeromonas caviae assessed as susceptible isolate by FDA method; assay type: functional; how it was run: as §3
Salmonella typhimurium [36] = assay: Antimicrobial activity against Salmonella serotype Typhimurium assessed as intermediate isolate by EUCAST method; assay type: functional, Salmonella enterica subsp. enterica serovar Typhimurium; how it was run: as §2
Aeromonas hydrophila [37] = assay: Antimicrobial activity against Aeromonas hydrophila assessed as susceptible isolate by FDA method; assay type: functional; how it was run: as §2
Aeromonas hydrophila [38] = assay: Antimicrobial activity against Aeromonas hydrophila assessed as intermediate isolate by FDA method; assay type: functional; how it was run: as §3
Salmonella [39] = assay: Antimicrobial activity against Salmonella serogroup O7 assessed as susceptible isolate by FDA method; assay type: functional; how it was run: as §2
Salmonella typhimurium [40] = assay: Antimicrobial activity against Salmonella serotype Typhimurium assessed as susceptible isolate by FDA method; assay type: functional, Salmonella enterica subsp. enterica serovar Typhimurium; how it was run: as §2
Aeromonas sobria [41] = assay: Antimicrobial activity against Aeromonas sobria assessed as susceptible isolate by FDA method; assay type: functional; how it was run: as §2
Salmonella [42] = assay: Antimicrobial activity against Salmonella serogroup O9 assessed as intermediate isolate by FDA method; assay type: functional; how it was run: as §2
Vibrio cholerae [43] = assay: Antimicrobial activity against Vibrio cholerae non-O1 assessed as susceptible isolate by FDA method; assay type: functional; how it was run: as §3
Aeromonas hydrophila [44] = assay: Antimicrobial activity against Aeromonas hydrophila assessed as susceptible isolate by EUCAST method; assay type: functional; how it was run: as §2
Vibrio vulnificus [45] = assay: Antimicrobial activity against Vibrio vulnificus assessed as intermediate isolate by FDA method; assay type: functional; how it was run: as §2
Vibrio cholerae [46] = assay: Antimicrobial activity against Vibrio cholerae non-O1 assessed as susceptible isolate by EUCAST method; assay type: functional; how it was run: as §3
Salmonella [47] = assay: Antimicrobial activity against Salmonella serogroup O7 assessed as susceptible isolate by EUCAST method; assay type: functional; how it was run: as §2
Vibrio vulnificus [48] = assay: Antimicrobial activity against Vibrio vulnificus assessed as susceptible isolate by EUCAST method; assay type: functional; how it was run: as §2
Salmonella typhimurium [49] = assay: Antimicrobial activity against Salmonella serotype Typhimurium assessed as susceptible isolate by EUCAST method; assay type: functional, Salmonella enterica subsp. enterica serovar Typhimurium; how it was run: as §2
Salmonella typhimurium [50] = assay: Antimicrobial activity against Salmonella serotype Typhimurium assessed as intermediate isolate by FDA method; assay type: functional, Salmonella enterica subsp. enterica serovar Typhimurium; how it was run: as §2
Aeromonas sobria [51] = assay: Antimicrobial activity against Aeromonas sobria assessed as intermediate isolate by FDA method; assay type: functional; how it was run: as §3
[52] = Antimicrobial activity against Salmonella serotype Choleraesuis assessed as intermediate isolate by FDA method; assay type: functional, Salmonella enterica subsp. enterica serovar Choleraesuis; how it was run: as §3
Vibrio vulnificus [53] = assay: Antimicrobial activity against Vibrio vulnificus assessed as susceptible isolate by FDA method; assay type: functional; how it was run: as §2
Aeromonas caviae [54] = assay: Antimicrobial activity against Aeromonas caviae assessed as susceptible isolate by EUCAST method; assay type: functional; how it was run: as §2

O=C(O)c1cn(C2CC2)c2cc(N3CCNCC3)c(F)cc2c1=O [CIPROFLOXACIN]
Activity (Aeromonas sobria [1]): 93% | Activity (Aeromonas hydrophila [2]): 90% | Activity (Salmonella enterica): 22% | Activity (Salmonella [3]): 96% | Activity (Salmonella [4]): 57% | Activity (Salmonella [5]): 77% | Activity (Aeromonas caviae [6]): 86%

CN(C)c1cc(NC(=O)CNC(C)(C)C)c(O)c2c1C[C@H]1C[C@H]3[C@H](N(C)C)C(O)=C(C(N)=O)C(=O)[C@@]3(O)C(O)=C1C2=O [TIGECYCLINE]
Activity (Aeromonas sobria [7]): 100% | Activity [8]: 0% | Activity (Vibrio parahaemolyticus [9]): 100% | Activity (Vibrio cholerae [10]): 0% | Activity (Vibrio cholerae [11]): 0% | Activity (Vibrio vulnificus [12]): 0% | Activity (Salmonella [13]): 100% | Activity (Aeromonas caviae [14]): 0% | Activity (Vibrio parahaemolyticus [15]): 0% | Activity (Aeromonas hydrophila [16]): 1.2% | Activity (Vibrio parahaemolyticus [17]): 100% | Activity (Aeromonas caviae [18]): 1.6% | Activity (Salmonella [19]): 0% | Activity (Salmonella [20]): 0% | Activity [21]: 100% | Activity [22]: 1.6% | Activity (Vibrio parahaemolyticus [23]): 0% | Activity (Salmonella [24]): 0% | Activity (Aeromonas caviae [25]): 1.6% | Activity (Vibrio cholerae [26]): 0% | Activity (Salmonella [27]): 0% | Activity (Salmonella [28]): 0% | Activity (Salmonella [29]): 100% | Activity (Aeromonas sobria [30]): 0% | Activity (Salmonella [31]): 100% | Activity (Salmonella [32]): 100% | Activity (Vibrio cholerae [33]): 0% | Activity [34]: 0% | Activity (Aeromonas caviae [35]): 98.4% | Activity (Salmonella typhimurium [36]): 1.6% | Activity (Aeromonas hydrophila [37]): 100% | Activity (Aeromonas hydrophila [38]): 0% | Activity (Salmonella [39]): 100% | Activity (Salmonella typhimurium [40]): 100% | Activity (Aeromonas sobria [41]): 100% | Activity (Salmonella [42]): 0% | Activity (Vibrio cholerae [43]): 100% | Activity (Aeromonas hydrophila [44]): 98.8% | Activity (Vibrio vulnificus [45]): 0% | Activity (Vibrio cholerae [46]): 100% | Activity (Salmonella [47]): 100% | Activity (Vibrio vulnificus [48]): 100% | Activity (Salmonella typhimurium [49]): 98.4% | Activity (Salmonella typhimurium [50]): 0% | Activity (Aeromonas sobria [51]): 0% | Activity [52]: 0% | Activity (Vibrio vulnificus [53]): 100% | Activity (Aeromonas caviae [54]): 96.8%

Reference: ChEMBL document CHEMBL1629548, “In vitro activities of tigecycline against clinical isolates of Aeromonas, Vibrio, and Salmonella species in Taiwan” (2008)
